Measurements reported in ChEMBL document CHEMBL3745659, “Synthesis and Characterization of 4,11-Diaminoanthra[2,3-b]furan-5,10-diones: Tumor Cell Apoptosis through tNOX-Modulated NAD(+)/NADH Ratio and SIRT1” (J Med Chem, 2015).
Activity calls are given as the source filed them. The rule behind the calls is not given here.

Assays:
[1] = target: T1, NAD-dependent protein deacetylase sirtuin-1 (Homo sapiens, UniProt Q96EB6); experiment: Inhibition of human recombinant SIRT1 deacetylase activity using Arg-His-Lys-Lys(epsilon-acetyl)-AMC as substrate incubated for 45 mins by fluorescence analysis
T1 sequence (Q96EB6 whole entry): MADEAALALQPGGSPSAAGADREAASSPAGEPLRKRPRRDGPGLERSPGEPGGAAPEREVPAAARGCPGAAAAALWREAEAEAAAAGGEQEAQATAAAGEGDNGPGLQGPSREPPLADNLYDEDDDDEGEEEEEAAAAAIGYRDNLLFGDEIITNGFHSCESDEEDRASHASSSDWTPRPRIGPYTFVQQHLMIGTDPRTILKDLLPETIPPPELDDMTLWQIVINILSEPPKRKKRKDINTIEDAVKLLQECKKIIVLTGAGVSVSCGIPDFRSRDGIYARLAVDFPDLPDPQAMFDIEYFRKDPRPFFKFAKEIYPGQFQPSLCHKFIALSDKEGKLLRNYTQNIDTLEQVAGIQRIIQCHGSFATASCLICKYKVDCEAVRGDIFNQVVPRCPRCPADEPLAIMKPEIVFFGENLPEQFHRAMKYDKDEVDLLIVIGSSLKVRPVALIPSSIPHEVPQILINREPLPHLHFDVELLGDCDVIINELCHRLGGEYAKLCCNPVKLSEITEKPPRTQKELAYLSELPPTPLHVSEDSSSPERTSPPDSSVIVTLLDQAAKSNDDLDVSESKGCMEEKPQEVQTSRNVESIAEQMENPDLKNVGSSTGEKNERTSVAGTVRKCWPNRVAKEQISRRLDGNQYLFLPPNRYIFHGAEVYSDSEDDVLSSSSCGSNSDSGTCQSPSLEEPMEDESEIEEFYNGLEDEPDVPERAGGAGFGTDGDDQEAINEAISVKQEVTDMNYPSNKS

MRC5 = experiment: Antiproliferative activity against human MRC5 cells after 72 hrs by cell impedance based study; details: MRC5, 72 h
AGS [2] = experiment: Induction of apoptosis in human AGS cells assessed as early apoptotic cells at 1 uM after 24 hrs by annexin V-FITC staining-based flow cytometric analysis (Rvb=7.2%); type: functional
How it was run: (§1)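 AGS cells exposed to compound for 24 h; Annexin V-FITC staining and flow cytometry used to give percentage of apoptotic cells; mean ± S.E. from at least three independent experiments.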

AGS [3] = experiment: Induction of apoptosis in human AGS cells assessed as viable cells at 1 uM after 24 hrs by annexin V-FITC staining-based flow cytometric analysis (Rvb=91.5%); type: functional; details: read-out: Activity; how it was run: as §1
AGS [4] = experiment: […] in human AGS cells assessed as downregulation of beta-catenin after 24 hrs by Western blot analysis; type: functional, cell-based
[5] = target: T2, DNA topoisomerase 1 (Homo sapiens) (UniProt P11387); experiment: Inhibition of Top1 (unknown origin)-mediated relaxation of pBR322 DNA at 2.5 uM incubated for 30 mins by ethidium bromide staining-based gel electrophoresis assay
T2 sequence (whole entry): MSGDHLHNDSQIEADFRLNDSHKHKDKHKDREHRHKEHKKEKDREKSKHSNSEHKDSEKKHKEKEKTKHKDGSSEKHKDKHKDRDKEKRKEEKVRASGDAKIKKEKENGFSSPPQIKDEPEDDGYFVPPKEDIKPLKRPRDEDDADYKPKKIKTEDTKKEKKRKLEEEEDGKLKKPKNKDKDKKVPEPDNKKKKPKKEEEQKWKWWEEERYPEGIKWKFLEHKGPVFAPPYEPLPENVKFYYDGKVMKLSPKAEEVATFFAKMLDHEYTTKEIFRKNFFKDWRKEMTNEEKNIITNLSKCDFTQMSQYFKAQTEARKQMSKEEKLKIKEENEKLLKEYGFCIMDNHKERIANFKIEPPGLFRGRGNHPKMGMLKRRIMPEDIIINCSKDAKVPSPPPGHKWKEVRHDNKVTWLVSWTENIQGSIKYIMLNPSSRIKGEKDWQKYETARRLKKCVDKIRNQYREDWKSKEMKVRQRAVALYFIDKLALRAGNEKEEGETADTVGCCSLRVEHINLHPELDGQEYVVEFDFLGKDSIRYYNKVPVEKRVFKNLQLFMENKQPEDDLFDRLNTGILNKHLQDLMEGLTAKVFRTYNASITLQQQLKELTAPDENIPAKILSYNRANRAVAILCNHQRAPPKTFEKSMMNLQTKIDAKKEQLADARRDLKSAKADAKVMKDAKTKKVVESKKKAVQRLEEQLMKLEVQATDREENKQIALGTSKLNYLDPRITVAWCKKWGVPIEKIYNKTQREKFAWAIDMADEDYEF
How it was run: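 Supercoiled pBR322 plasmid treated with Top1 without drug or with compound at 0.5, 2.5 or 10 µM; camptothecin as reference; relaxation assessed by gel electrophoresis.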

AGS [6] = experiment: Induction of apoptosis in human AGS cells assessed as early apoptotic cells at 0.05 uM after 24 hrs by annexin V-FITC staining-based flow cytometric analysis (Rvb=7.2%); type: functional; how it was run: as §1
AGS [7] = experiment: Downregulation of Bid protein level in human AGS cells after 24 hrs by Western blot analysis; type: functional, cell-based
AGS [8] = experiment: Upregulation of caspase3-directed PARP cleavage in human AGS cells at 5 uM after 24 hrs by Western blot analysis; type: functional, cell-based
AGS [9] = experiment: Induction of apoptosis in human AGS cells assessed as change in mitochondrial transmembrane potential incubated for 1.5 hrs by DiOC6(3) dye-based flow cytometric analysis; type: functional, cell-based
AGS [10] = experiment: Downregulation of SIRT1 protein level in human AGS cells at 1 and 5 uM after 24 after 24 hrs by Western blot analysis; type: functional, cell-based
AGS [11] = experiment: Upregulation of acetylated p53 level in human AGS cells at 1 and 5 uM after 24 hrs by Western blot analysis; type: functional, cell-based
AGS [12] = experiment: Induction of apoptosis in human AGS cells assessed as late apoptotic cells at 0.05 uM after 24 hrs by annexin V-FITC staining-based flow cytometric analysis (Rvb=0.3%); type: functional; how it was run: as §1

- IC50 [1]: 3930 nM
- inhibition [5]: Active
Structure (SMILES): CNCCNc1c2c(c(NCCNC)c3occc13)C(=O)c1ccccc1C2=O
- IC50 (MRC5): 780 nM
- Activity (AGS [2]): 21.6%
- viability at 1 µM (AGS [3]): 61.6%
- Activity (AGS [4]): Active
- Activity (AGS [6]): 13%
- Activity (AGS [7]): Active
- Activity (AGS [8]): Active
- Activity (AGS [9]): Active
- Activity (AGS [10]): Active
- Activity (AGS [11]): Active
- Activity (AGS [12]): 0.7%
